Test results taken from PubChem BioAssay.
Calls of active or inactive are those of the source. Rule as the data show it, unless noted: active = inhibition above about 31%; inactive = the rest.

Key:
[1] = HUVEC growth inhibition – cell-based, human, primary screen (AID 575;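 active = viability at or below 30% in both replicate assays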;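 also: 100% = median of untreated cell wells with 0.1% DMSO on each plate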); settings: HUVEC proliferation, CellTiter-Glo luminescence, 72 h; at 10 µM; stronger effect = lower value
Outline: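 Test system: HUVEC primary cells. Quantity: 1250 endothelial cells in each well. Dosing: single-point 10 µM, DMSO 0.1% final. Incubation: 72 h treatment at 37 °C. Measured by: CTG luminescence. Control set: DMSO cell controls and MePR drug controls. Plate: collagen-coated 384-well format.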

[2] = growth inhibitors of H69AR lung tumor, primary screen, human, duplicate replicates (AID 580;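 active = viability at or under a set limit in both replicates, limit being median viability minus 3 SD, cut at about 48% in these data, passing the limit was not always enough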;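 also: 100% = mean luminescence of untreated wells and 0% = no signal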); settings: H69AR lung tumor cells viability, ATP luminescence, 72 h; at 10 µM; stronger effect = lower value
[3] = reversal of MRP1-mediated doxorubicin resistance, pilot screen, H69AR cells, doxorubicin co-treatment (AID 601;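 active = viability loss from added drug above about 55%, and viability with drug at most 40%, in both replicates, limit read from the data, passing the limit was not always enough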); settings: CellTiter-Glo, 72 h, at 10 µM; for differential viability (reversal): stronger effect = higher value
[4] = 384-well plate pilot, post-Golgi transport modulator project, inhibition of yeast transport mutant growth (AID 636); settings: absorbance 615 nm, about 18 h, stronger effect = higher value
[5] = growth suppression of yeast trafficking mutant, preliminary HTS, modulators of trafficking downstream of Golgi apparatus project, 1536-format plate, OD 615 nm (AID 637; in the data active = inhibition above about 30%); settings: yeast transport mutant growth, absorbance 615 nm, 18 h; stronger effect = higher value
[6] = H69AR cells + 2 uM doxorubicin, measured here: viability with 2 uM doxorubicin, stronger effect = lower value
[7] = H69AR cells, compound alone cytotoxicity

Row | Compound | viability [1] | viability [2] | differential viability (reversal) ([3]; H69AR cells + 2 uM doxorubicin) | viability [3, 6] [%] | viability [3, 7] [%] | inhibition [4] | inhibition [5]
1 | C/C(=N\O)c1ccc2c3c([nH]c2c1)CCCC3 | 25.3% (active) | 88.1% (inactive) | -8.65% (inactive) | 96.8 | 88.1 | -3.77% (inactive) | -0.16% (inactive)
2 | COc1ccc(C(=O)Nc2ccc(S(=O)(=O)Nc3nccnc3OC)cc2)cc1OC | 97.4% (inactive) | 99.6% (inactive) | 11% (inactive) | 88.6 | 99.6 | 1.69% (inactive) | 4.6% (inactive)
3 | c1ccc(CC2CCN(Cc3nc(-c4ccccc4)no3)CC2)cc1 | 65.1% (inactive) | 87.9% (inactive) | -4.31% (inactive) | 92.2 | 87.9 | -5.13% (inactive) | 0.95% (inactive)
4 | COc1ccc(NC(=O)COc2ccccc2)c(OC)c1 | 111% (inactive) | 104% (inactive) | 23.1% (inactive) | 81 | 104 | -5.6% (inactive) | 0.16% (inactive)
5 | Cc1[nH]nc2c1C1(CCN(C(=O)c3ccccc3)CC1)C(C#N)=C(N)O2 | 104% (inactive) | 98.7% (inactive) | 3.04% (inactive) | 95.7 | 98.7 | 0.52% (inactive) | 6.83% (inactive)
6 | CCOC(=O)c1ccc(NC(=O)N2CCN(CCc3ccccc3)CC2)cc1 | 91.7% (inactive) | 101% (inactive) | 10.2% (inactive) | 90.4 | 101 | -2.11% (inactive) | -0.32% (inactive)
7 | COc1ccccc1-c1nc(C(F)(F)F)c(OC)o1 | 104% (inactive) | 91.9% (inactive) | 10.3% (inactive) | 81.6 | 91.9 | -1.97% (inactive) | 17.9% (inactive)
8 | CC(C)Cc1nnc(NC(=O)CCC(=O)N2CCOCC2)s1 | 91.5% (inactive) | 96.2% (inactive) | 0.305% (inactive) | 95.9 | 96.2 | -4.8% (inactive) | 0.63% (inactive)
9 | Cn1c(Cc2cccs2)nnc1SCC(=O)N1CCc2ccccc21 | 94.1% (inactive) | 84.3% (inactive) | -9.72% (inactive) | 94 | 84.3 | -0.66% (inactive) | -8.1% (inactive)
10 | CCOc1ccccc1OCC(=O)NCc1ccco1 | 84.3% (inactive) | 85.3% (inactive) | 0.205% (inactive) | 85.1 | 85.3 | -3.6% (inactive) | -0.32% (inactive)
11 | O=C(Nc1nc(-c2ccc(S(=O)(=O)N3CCCC3)cc2)cs1)C1COc2ccccc2O1 (stereo not drawn) | 79.1% (inactive) | 90.3% (inactive) | -1.52% (inactive) | 91.8 | 90.3 | -3.73% (inactive) | -6.83% (inactive)
12 | O=C(CN1CCOCC1)Nc1cccc(C(=O)Nc2cccc(C(F)(F)F)c2)c1 | 95.5% (inactive) | 101% (inactive) | 8.35% (inactive) | 92.4 | 101 | -0.26% (inactive) | 0% (inactive)
13 | CCCS(=O)(=O)N1CCC(C(=O)NCCN2CCCC2)CC1 | 96.5% (inactive) | 94.9% (inactive) | 8.3% (inactive) | 86.6 | 94.9 | -3.2% (inactive) | 2.86% (inactive)
14 | CCCS(=O)(=O)N1CCN(C(=O)CCC2CCCC2)CC1 | 101% (inactive) | 85% (inactive) | 0.865% (inactive) | 84.1 | 85 | -3.29% (inactive) | -1.11% (inactive)
15 | COC(=O)c1c(C(=O)OC)n(CCCN)c2ccc(C)cc12 | 89.1% (inactive) | 89.7% (inactive) | 4.39% (inactive) | 85.3 | 89.7 | -0.52% (inactive) | -1.11% (inactive)
16 | COC(=O)C1=C(C)N(c2ccc(C(=O)OC)cc2)C(=O)C1 | 86.9% (inactive) | 88.8% (inactive) | 2.86% (inactive) | 86 | 88.8 | -0.39% (inactive) | 1.43% (inactive)
17 | COc1ccc(OC)c(CNC(=O)CCN2C(=O)COc3ccccc32)c1 | 90.1% (inactive) | 91.8% (inactive) | 3.34% (inactive) | 88.5 | 91.8 | -1.32% (inactive) | -2.06% (inactive)
18 | CCOc1ccc(C(=O)Cc2ccc3oc(C(=O)O)cc3c2)c(O)c1 | 89.4% (inactive) | 98.8% (inactive) | 10.4% (inactive) | 88.4 | 98.8 | -4.29% (inactive) | 7.62% (inactive)
19 | CN1CCN(C(=O)c2ccccc2N(Cc2ccccc2)S(C)(=O)=O)CC1 | 93.3% (inactive) | 91.6% (inactive) | 6.72% (inactive) | 84.9 | 91.6 | -6.1% (inactive) | -6.35% (inactive)
20 | CC(=O)NC1=NC(=O)/C(=C/N2CCCCC2)S1 | 99.5% (inactive) | 95.9% (inactive) | 5.1% (inactive) | 90.8 | 95.9 | -1.97% (inactive) | -2.22% (inactive)

Row | Compound | viability [1] | viability [2] | differential viability (reversal) ([3]; H69AR cells + 2 uM doxorubicin) | viability [3, 6] [%] | viability [3, 7] [%] | inhibition [4] | inhibition [5]
21 | CCOc1ccccc1C(=O)NCc1ccc2c(c1)OCO2 | 88.2% (inactive) | 67.4% (inactive) | -20.6% (inactive) | 88.1 | 67.4 | -7.73% (inactive) | 3.02% (inactive)
22 | Cc1nnc(SCC(=O)Nc2nccs2)s1 | 95.7% (inactive) | 93% (inactive) | 1.75% (inactive) | 91.3 | 93 | -6.67% (inactive) | -2.22% (inactive)
23 | CCOC(=O)CSc1nnc(CNC(=O)c2ccc(OC)c(OC)c2)n1C | 107% (inactive) | 95.7% (inactive) | -2.17% (inactive) | 97.8 | 95.7 | -1.82% (inactive) | -2.54% (inactive)
24 | CCCC(=O)N1CCN(c2ccc(NC(=O)c3ccc(Br)o3)cc2)CC1 | 125% (inactive) | 104% (inactive) | 3.6% (inactive) | 101 | 104 | 1.58% (inactive) | -2.22% (inactive)
25 | C1=CC2CC1CC2CN1CCN(c2ccccc2)CC1 (stereo not drawn) | 97.7% (inactive) | 91.8% (inactive) | -2.94% (inactive) | 94.8 | 91.8 | 1.45% (inactive) | -1.27% (inactive)
26 | Cc1nc2cc(CO)ccc2n1C | 93.1% (inactive) | 98.1% (inactive) | 9.13% (inactive) | 89 | 98.1 | -5.97% (inactive) | -1.9% (inactive)
27 | COc1cc(NC(=O)Nc2cccc(Cl)c2)c(OC)cc1NC(=O)CN1CCCCC1 | 20.3% (active) | 3.06% (active) | -9.94% (inactive) | 13 | 3.06 | -6.27% (inactive) | -0.95% (inactive)
28 | COc1ccccc1NC1=NC2(CCCC2)N=C(N)N1 | 91.3% (inactive) | 99.7% (inactive) | 8.79% (inactive) | 90.9 | 99.7 | -2.6% (inactive) | 3.02% (inactive)
29 | c1ccc(CNC2=NCCC2)nc1 | 102% (inactive) | 101% (inactive) | 3.93% (inactive) | 96.8 | 101 | -0.91% (inactive) | -7.46% (inactive)
30 | O=C(Nc1cc(C(F)(F)F)ccc1Cl)c1cc(C2CC2)on1 | 96.4% (inactive) | 91% (inactive) | 3.55% (inactive) | 87.4 | 91 | -3.82% (inactive) | 0.63% (inactive)
31 | O=C(Cn1c(=O)[nH]c2ccsc2c1=O)N1CCN(c2ccc(F)cc2)CC1 | 91% (inactive) | 87.2% (inactive) | 1.24% (inactive) | 86 | 87.2 | -1.84% (inactive) | 4.6% (inactive)
32 | CC(NC(=O)OCc1ccccc1)C(=O)N1CC(O)CC1C(=O)O (stereo not drawn) | 82.5% (inactive) | 98.5% (inactive) | 17.6% (inactive) | 81 | 98.5 | -0.39% (inactive) | -1.59% (inactive)
33 | CN(C)C(CNc1nnnn1-c1ccccc1)c1ccco1 (stereo not drawn) | 79.2% (inactive) | 77.4% (inactive) | 5% (inactive) | 72.4 | 77.4 | -3.77% (inactive) | 1.11% (inactive)
34 | CCOC(=O)C1=C(CC)Nc2ccccc2N=C1NC(=O)Nc1ccccc1OC | 50.5% (inactive) | 74% (inactive) | -0.52% (inactive) | 74.5 | 74 | 0.52% (inactive) | 1.11% (inactive)
35 | O=C(c1cccnc1)N1CCN(Cc2ccc3c(c2)OCO3)CC1 | 89.6% (inactive) | 95.8% (inactive) | 14.4% (inactive) | 81.4 | 95.8 | -7.73% (inactive) | 1.75% (inactive)
36 | Cc1cc(N2C(=O)C(=O)/C(=C(/O)c3ccc(F)cc3)C2c2ccc(F)cc2)no1 (stereo not drawn) | 78.3% (inactive) | 91.3% (inactive) | 3.5% (inactive) | 87.8 | 91.3 | -5.47% (inactive) | 5.08% (inactive)
37 | COc1cccc(-c2cc(C(F)(F)F)n3nc(N)nc3n2)c1 | 92.3% (inactive) | 88.9% (inactive) | -2.71% (inactive) | 91.6 | 88.9 | -0.53% (inactive) | 10.3% (inactive)
38 | O=C(Nc1ccc(N2CCCC2=O)cc1)c1cccc(F)c1 | 109% (inactive) | 99.9% (inactive) | 21.6% (inactive) | 78.2 | 99.9 | -4.61% (inactive) | 0.95% (inactive)
39 | Cc1cc(C)n(CCCNC(=O)c2ccc(S(=O)(=O)NCc3ccco3)cc2)n1 | 97.6% (inactive) | 94.2% (inactive) | 7.31% (inactive) | 86.9 | 94.2 | -3.77% (inactive) | 3.17% (inactive)
